CHRM4 agonist: agonists of human muscarinic M4 receptor (CHRM4); AID 624127; 360,000 compounds, 0.14% hits; CHO-K1 hM4/Gqi5, Fluo-8 calcium fluorescence; vehicle 0%, full acetylcholine response 100%; activation, % at 3 µM; P08173;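 active = activation above the run mean over all test wells plus 3 SD, cut at about 32% in these data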;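 also: peak over basal fluorescence ratio per well then scaled between controls; 0% = DMSO wells and 100% = acetylcholine at EC100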
Target sequence (P08173 whole entry, looked up): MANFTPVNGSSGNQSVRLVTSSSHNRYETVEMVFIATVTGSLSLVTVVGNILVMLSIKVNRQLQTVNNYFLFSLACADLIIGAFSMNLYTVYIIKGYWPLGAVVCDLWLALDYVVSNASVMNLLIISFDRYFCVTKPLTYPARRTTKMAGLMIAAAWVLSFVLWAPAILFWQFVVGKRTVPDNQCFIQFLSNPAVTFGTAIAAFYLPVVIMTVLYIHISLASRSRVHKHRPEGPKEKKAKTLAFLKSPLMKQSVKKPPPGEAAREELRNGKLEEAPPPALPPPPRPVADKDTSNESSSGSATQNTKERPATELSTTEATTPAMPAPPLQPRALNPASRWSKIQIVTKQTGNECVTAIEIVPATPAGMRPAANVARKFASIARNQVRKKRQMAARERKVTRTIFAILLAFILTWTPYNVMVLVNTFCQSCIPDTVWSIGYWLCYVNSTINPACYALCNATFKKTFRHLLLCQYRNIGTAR
M5 PAM: potentiates acetylcholine response at human M5 receptor | CHO-K1 hM5, Fluo-8 calcium, ACh EC20 PAM; 0% = ACh EC20, 100% = ACh EC100 | activation, % at 3 µM | 360,000 compounds, 0.3% hits | AID 624038;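 active = activation above the run cutoff, the mean activation of all test compounds plus 3 SD, cut at about 18% in these data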
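Assay system – human M5 receptor in CHO-K1 cells · Read-out – % activation, ACh-normalized · Technique – Fluo-8 calcium fluorescence · Dosing – single-point, 3 µM nominal · Incubation – Fluo-8 loading 80 min at 37 °C plus 30 min room temperature · Repeats – singlicate, one well per test compound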
CHRM4 antagonist: antagonists of human muscarinic M4 receptor (CHRM4); P08173; CHO-hM4 cells, ACh EC80, Fluo-8 calcium fluorescence; inhibition, % at 3 µM; 360,000 compounds, 0.73% hits; AID 624125;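 active = inhibition above its plate's cutoff, the mean inhibition of sample wells plus 3 SD, cut at about 27% in these data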;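 also: 0% = acetylcholine EC80 with DMSO and 100% = DMSO without agonist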
M5 ag: CHRM5 agonism in calcium assay; P08912; CHO-K1 hM5 cells, Fluo-8 calcium fluorescence; 0% DMSO wells, 100% maximal acetylcholine response; activation, % at 3 µM; 360,000 compounds, 0.19% hits;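 active = activation above the run's mean over test compounds plus 3 SD, cut at about 23% in these data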;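 also: signal is peak over basal fluorescence ratio across the kinetic read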
CHRM4 PAM: potentiates acetylcholine response at human M4 receptor; P08173; CHO-K1 hM4/Gqi5, Fluo-8 calcium fluorescence, ACh EC20; 0% = ACh EC20, 100% = maximal ACh; activation, % at 3 µM; 360,000 compounds, 0.4% hits; AID 624126;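 active = activation above its plate's cutoff, the mean activation of sample wells plus 3 SD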
M5 antag: blocks acetylcholine activation of human M5 receptor; P08912; CHO-hM5 cells, Fluo-8 calcium fluorescence, ACh EC80; inhibition, % at 3 µM; 360,000 compounds, 0.59% hits;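 active = inhibition above a per-plate cutoff, the mean of that plate's test compounds plus 3 SD, cut at about 27% in these data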;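 also: 0% = acetylcholine EC80 with DMSO and 100% = DMSO without agonist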
* hit, by the source's call. Shown are actives, neighbours in structure and some others; about 1.8% of the full set was active somewhere.

SMILES	CHRM4 agonist	M5 PAM	CHRM4 antagonist	M5 ag	CHRM4 PAM	M5 antag
COCCN(C(=O)COC(=O)c1cccnc1SC)c1c(N)n(Cc2ccccc2)c(=O)[nH]c1=O	1.0	0.6	-12.9	3.1	22.0*	3.5
COc1ccc(C2/C=C\CN(C(=O)c3ccc(C)cc3)CC(=O)N2Cc2ccc(F)cc2)cc1 (centres undefined)	2.3	18.1*	-2.5	0.7	13.9	-0.2
CCOC(=O)c1c(S(=O)(=O)NCC(=O)Nc2ccc(OC)cc2)c(C)n(C)c1C	0.4	2.0	3.8	-3.5	2.8	-5.1
COc1ccc(C2(C)NC(=O)N(CC(=O)c3cc(C)n(C4CC4)c3C)C2=O)cc1 (centres undefined)	35.3*	-6.9	2.2	42.0*	1.3	-0.1
CCOC(=O)c1cc(S(=O)(=O)N2CCN(C3CCCCC3)CC2)cn1C	2.0	1.9	-3.9	-3.4	-2.3	11.0
CN(C)CC/C=C1\c2ccccc2COc2ccccc21	2.0	-18.5	66.7*	-1.3	-18.2	97.8*
CCNc1nc(NCC)n2c(SCC(=O)Nc3cccc(Cl)c3)nnc2n1	0.1	22.3*	-14.6	0.7	7.6	-7.8
CC(=O)Nc1cc2c(c([N+](=O)[O-])c1C)C(C)(C)CC2(C)C	0.0	6.6	-2.9	-11.1	-1.8	6.9
Cc1ccc(S(=O)(=O)Nc2ccc3nc(C)sc3c2)cc1	8.8	-18.6	13.5	4.6	-2.4	30.1*
C=C1CC2(OC1=O)c1ccccc1CCc1ccccc12	2.9	-4.6	47.6*	-9.9	-8.4	17.4
CC(O)[C@H]1CNC(=O)C(=O)N1CCc1cccc(F)c1 (some centres undefined)	0.4	-0.6	-1.6	6.3	-1.8	4.6
O=C(Nc1ccc(Cl)cc1)C1Cc2c(-c3cccc(F)c3)ccnc2O1 (centres undefined)	1.5	-3.2	11.6	-1.1	-2.1	5.2
O=C1NC2(Nc3ccccc31)C(=O)Nc1ccc(Br)cc12 (centres undefined)	0.4	-30.4	-3.0	-14.9	-1.1	98.5*
CC(=O)c1ccc(N2CCN(CN3C(=O)CC4(CCCC4)C3=O)CC2)c(F)c1	0.8	-4.8	1.7	-1.8	-5.1	5.6
O=C1NC(=S)NC1(c1ccccc1)c1ccccc1	0.1	-14.4	40.7*	-11.0	-9.4	8.5
CN(Cc1ccccc1)C(=O)Cn1c(=O)c2cccn2c2cccnc21	5.9	-6.1	4.1	0.5	-4.0	-2.7
CCC(C)c1ccc(NC(=S)N2CCN(S(C)(=O)=O)CC2)cc1 (centres undefined)	1.4	-4.3	-6.3	0.1	2.0	0.0
CC(OC(=O)Cc1n[nH]c(=O)c2ccccc12)C(=O)Nc1ccc(Cl)cn1 (centres undefined)	4.1	19.2*	-5.8	0.3	2.4	-21.1
COc1cc(/C=C2/SC(=S)N(Cc3ccccc3)C2=O)ccc1O	10.5	1.1	-6.2	23.3*	1.9	11.4
Cc1c(Br)c([N+](=O)[O-])nn1CC(=O)N1CCc2ccccc2C1	0.1	5.7	-5.6	-2.4	-4.6	-7.8
CC(NC(=O)CCn1nc(-c2ccc(Cl)cc2)ccc1=O)c1ccccc1 (centres undefined)	0.0	1.6	3.8	2.5	-8.6	8.2
N#Cc1ccc(-c2ccc(F)cc2)nc1Oc1ccc(Cl)c(Cl)c1	1.1	1.1	-1.6	-3.1	32.6*	1.6
CCC(C(=O)Nc1c(C)cccc1C)n1c(-c2cnc(C)cn2)nc2ccccc21 (centres undefined)	2.1	3.4	-11.2	-2.6	6.3	-4.5
O=C(Nc1cccc(Cl)c1)Nc1ccc(Br)cc1F	7.3	-14.1	25.3	0.9	-15.9	16.3
CN1CCN(S(=O)(=O)c2ccc(NC(=O)c3ccccc3Cl)cc2)CC1	0.7	-3.8	2.4	-4.4	-3.6	6.6
SMILES	CHRM4 agonist	M5 PAM	CHRM4 antagonist	M5 ag	CHRM4 PAM	M5 antag
CC(=O)c1cccc(N(CC(=O)NC2CCCCC2)C(=O)CCC(=O)Nc2nc(C)cs2)c1	0.7	-1.6	5.2	-1.9	-1.8	16.8
O=C(NCC(c1ccco1)N1CCCCC1)c1ccc(S(=O)(=O)Nc2ccccc2)cc1 (centres undefined)	3.3	1.9	1.8	-3.6	-3.8	-2.5
O=C(Nc1c(C(=O)C2CC2)oc2ccccc12)c1ccc(Cl)cc1	1.7	10.0	1.3	0.3	25.6*	-4.9
COc1cccc(/C=N/Nc2nc(Nc3ccccc3)nc(-n3nc(C)cc3C)n2)c1O	42.5*	-15.2	17.9	1.2	-18.9	15.6
CN(C)CCCN1C(=O)c2cccc3c(Br)ccc(c23)C1=O	1.3	5.2	3.9	1.6	-11.2	9.0
CCCC(=O)N1CCN(c2ccc(NC(=O)c3cc4ccccc4o3)cc2Cl)CC1	18.8	-20.5	37.8*	2.9	-20.7	21.2
O=C(Nc1cccnc1)Nc1cc(Cl)cc(Cl)c1	16.9	-17.8	15.0	7.8	-14.9	30.0*
CN(C)CCCN(C(=O)COc1ccc(Cl)cc1)c1nc2ccc(F)cc2s1	13.8	8.0	11.5	1.7	-5.8	0.8
Cc1cccc(C(=O)NC(=S)NNC(=O)c2ccccc2Cl)c1	39.8*	-17.0	5.2	46.0*	-7.9	6.8
Cc1cc(C)nc(/N=C(\N)Nc2ccc(CC(=O)OC(C)C)cc2)n1	112.8*	-34.6	82.7*	30.7*	-19.5	41.7*
CC[N+]1(C)CCC(=C2c3ccccc3CC(=O)c3sccc32)CC1 (centres undefined)	0.5	-17.4	99.2*	-7.4	-28.9	98.8*
COc1cccc(N2C(=NC(=O)C3CCCO3)SC3CS(=O)(=O)CC32)c1 (centres undefined)	-1.4	3.9	-5.5	-2.0	7.5	-6.1
COc1ccc(-c2csc3ncn(-c4ccccc4OC)c(=O)c23)cc1OC	6.1	-7.1	-24.7	-4.5	30.0*	0.9
O=C(Nc1nc2ccsc2c(=O)s1)c1ccc(F)cc1Cl	1.2	21.4*	-4.3	2.6	1.6	-6.6
Cc1cccc2cc(CN(CCN(C)C)C(=S)Nc3ccccc3)c(=O)[nH]c12	2.4	23.6*	-7.4	10.9	35.9*	-7.7
CCOC(=O)C1CCN(C(=O)COC(=O)/C=C/c2cccc(OC)c2OC)CC1	6.7	0.9	-12.1	24.1*	18.2	2.9
COC(=O)C(NC(=O)C(CC(C)C)NC(=O)C1CCC(C)CC1)C(C)C (centres undefined)	0.0	35.6*	4.1	2.5	-0.8	36.0*
COc1ccc(-c2ccnc3nc(N4CCN(c5ccccc5)CC4)nn23)cc1	-0.9	3.2	-0.4	-1.3	-5.2	1.3
O=C(O)c1cc2ccccc2c(N=Nc2cccnc2)c1O	-0.1	-3.0	12.9	-2.9	-5.1	20.7
COC(=O)C(Cc1ccccc1)NC(=O)C12CC3CC(CC(C3)C1)C2 (centres undefined)	-0.4	8.8	-7.7	0.2	21.9*	-6.3
Cc1ccc(NC(=O)CNC(=O)c2ccco2)c(Cl)c1	2.3	4.8	-13.1	-5.6	5.4	1.1
